Source: PubChem
MC4R antagonist = blocks human MC4R cAMP signaling; AID 540295; P32245; inhibition, % at 6.5 µM; MC4R-expressing cells, MTII-stimulated cAMP, LANCE TR-FRET; 0.48% of 360,000 active;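 active = inhibition above its plate's cutoff, the mean of tested wells on that plate plus 3 SD, cut at about 29% in these data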
Target sequence (P32245 whole entry, looked up): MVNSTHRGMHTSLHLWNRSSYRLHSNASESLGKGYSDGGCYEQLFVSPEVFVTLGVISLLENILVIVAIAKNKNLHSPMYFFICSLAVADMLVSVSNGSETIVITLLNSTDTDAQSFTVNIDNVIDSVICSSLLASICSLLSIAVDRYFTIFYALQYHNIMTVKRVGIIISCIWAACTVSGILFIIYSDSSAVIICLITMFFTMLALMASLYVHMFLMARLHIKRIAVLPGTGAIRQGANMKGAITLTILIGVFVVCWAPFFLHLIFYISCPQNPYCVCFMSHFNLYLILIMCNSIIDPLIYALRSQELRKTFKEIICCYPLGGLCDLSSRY
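material = U2OS cells stably expressing human melanocortin 4 receptor (MC4R) | also added = Melanotan II challenge | dosing = single nominal compound dose of 6.5 µM | detection = TR-FRET with Eu-cAMP and labeled anti-cAMP, 671 nm | replication = singlicate | timing = compound 30 min, challenge 1 h, detection 1 h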
MC4R ag barr = activates human MC4R beta-arrestin recruitment | P32245 | U2OS MC4R beta-arrestin complementation, luminescence; percent of melanotan II response, DMSO zero | activation, % at 8.9 µM | 0.98% of 360,000 active | AID 540308;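 active = activation above a per-plate cutoff, the mean activation of sample wells on that plate plus 3 SD, cut at about 8% in these data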
Granule exo inh = blocks lytic granule exocytosis | TALL-104 LAMP-1 surface exposure, flow cytometry; cells stimulated with thapsigargin and PMA | inhibition, % at 10 µM | 0.66% of 360,000 active | AID 651702;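 active = inhibition above about 55%, limit read from the data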
iPSC survival up = enhancers of human iPSC single-cell survival | hiPSC single-cell survival, ATPlite luminescence; 100% = ROCK inhibitor wells, 0% = DMSO | 0.044% of 360,000 active | survival enhancement, % at 20 µM | AID 602274; in the data active = survival enhancement above about 18%;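 also: cells exposed to compounds for 16 hours before the ATP read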
ABCB6 inh MLPCN = inhibitors of human ABC transporter ABCB6; K562-ABCB6 porphyrin accumulation, flow cytometry, 1 h; stronger effect = lower value; fluorescence ratio to DMSO, % at 10 µM; 0.19% of 360,000 active; AID 602162;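 active = fluorescence ratio to DMSO below 75%, the collection mean minus 3 SD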;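 also: signal is porphyrin accumulated inside mitochondria; lower ratio means ABCB6 inhibition with less porphyrin fluorescence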
TbMetRS inhib = Trypanosoma brucei MetRS inhibition; purified T. brucei MetRS, ATP depletion, Kinase-Glo luminescence; inhibition, % at 11.9 µM; 0.4% of 360,000 active;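 active = inhibition above a per-plate cutoff of the control wells' mean inhibition plus 3 SD, cut at about 5.5% in these data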
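Dosing: 11.9 µM compound single dose, 0.9% DMSO; Assay system: purified T. brucei MetRS enzyme; Measured by: Kinase-Glo luciferase luminescence reporting remaining unconsumed ATP; Schedule: 15 min plus 2 h at 25 °C.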
TbMetRS confirm = confirmation of Trypanosoma brucei MetRS inhibitors; shares compounds with TbMetRS inhib; inhibition, % at 11.9 µM; 93% of 1,400 active; T. brucei MetRS enzyme, luminescence (ATP depletion); AID 624412; in the data active = inhibition above about 7%
Jurkat tox = Jurkat T cell cytotoxicity for MetRS hits; Jurkat cells viability, ATP luminescence; 12% of 1,400 active; inhibition, % at 8.3 µM; shares compounds with TbMetRS inhib; in the data active = inhibition above about 15%
Tb MetRS inh FP = inhibits T. brucei methionyl tRNA synthetase in orthogonal FP test. AID 651607. inhibition, % at 11.9 µM. purified T. brucei MetRS, fluorescence polarization. shares compounds with TbMetRS inhib. 44% of 1,400 active; in the data active = inhibition above about 17%
Numbers stand for hits; – = inactive; · = no result shown. Only some compounds are listed: those with a hit (about 2.6% of all), similar ones and a draw of the others.

SMILES | MC4R antagonist | MC4R ag barr | Granule exo inh | iPSC survival up | ABCB6 inh MLPCN | TbMetRS inhib | TbMetRS confirm | Jurkat tox | Tb MetRS inh FP
Brc1ccc(Nc2nc(-c3cccnc3)cs2)cc1 | – | – | – | – | – | – | · | · | ·
COc1ccc(-c2nnc(C)c3nocc23)cc1 | – | – | – | – | – | – | · | · | ·
O=C(Cc1ccc(NC(=O)C2CCN(C(=O)c3ccccc3)CC2)cc1)Nc1cccc(C(=O)N2CCCCC2)c1 | – | – | – | – | – | – | · | · | ·
CCOC(=O)c1csc(-c2ccc([N+](=O)[O-])cc2)n1 | – | – | – | – | – | – | · | · | ·
CCOC(=O)Cc1nnc(NC(=O)Nc2ccccc2)s1 | – | – | – | – | – | 16 | 23 | – | –
COc1ccccc1N(C(=O)CNC(=O)c1ccco1)C(C(=O)NC1CCCC1)c1ccco1 (centres undefined) | – | – | – | – | – | – | · | · | ·
NS(=O)(=O)c1ccc(CCNC(=O)CCCCCn2c(=S)[nH]c3ccc(Br)cc3c2=O)cc1 | – | – | – | – | – | 17 | 22 | – | –
C=CC[C@H](CC(=O)NCCO)C(=O)N[C@H](COC(=O)[C@@H](CC=C)CC(=O)OC(C)(C)C)Cc1ccccc1 | – | – | – | – | – | – | · | · | ·
COc1ccc(NC(=O)C2CCN(S(C)(=O)=O)CC2)cc1OC | – | – | – | – | – | – | · | · | ·
CCOc1ccc(CCNc2nc3ccc(C)cc3n3cnnc23)cc1OCC | – | – | – | – | – | – | · | · | ·
COC(=O)c1cc(S(=O)(=O)N2CCC(C)CC2)cn1C | – | – | – | – | – | – | · | · | ·
OC(CN1CCN(C(c2ccccc2)c2ccccc2)CC1)c1ccc(Br)cc1 (centres undefined) | – | – | – | – | – | – | · | · | ·
Cc1ccc(-c2nc(C=Nc3ccccc3)c(O)o2)cc1 | – | – | – | – | – | – | · | · | ·
Oc1[nH]c2ccccc2c1N=Nc1ccccn1 | – | – | – | – | – | – | · | · | ·
CCn1nc(C(=O)OCC(=O)Nc2nc(-c3ccc(OC)cc3)cs2)c2ccccc2c1=O | – | – | – | – | – | – | · | · | ·
Cc1csc(CNc2ncnc3ccc(-c4ccccc4Cl)cc23)c1 | – | – | – | – | – | 6.0 | 25 | – | 20
Cc1cc(O)c(/C=N/OCc2ccc(Cl)cc2Cl)c(=O)o1 | – | – | – | – | – | – | · | · | ·
COc1cccc(Nc2nc3ccccc3c(=O)[nH]2)c1 | – | – | – | – | – | 8.6 | 18 | – | –
O=C(NCc1nc2ccccc2[nH]1)C1=C[C@@H](C2CC2)C[C@@H](OCc2ccc(CO)cc2)O1 | – | – | – | – | – | 81 | 99 | – | 87
COc1cc(C2C(C#N)=C(N)Oc3cc(N(C)C)ccc32)cc2c1OCO2 (centres undefined) | – | – | – | – | – | 19 | – | 82 | –
O=C(NCc1nc2ccccc2[nH]1)C1=C[C@H](C2CC2)C[C@H](OCc2ccc(CO)cc2)O1 | – | – | – | – | – | 50 | 83 | – | 56
CCOc1ccc(N(C(C)C(=O)N2CCCCCC2)S(C)(=O)=O)cc1 (centres undefined) | – | – | – | – | – | – | · | · | ·
Nc1cc(C(=O)OCC(=O)NCc2ccc(F)cc2)ccc1Cl | – | – | – | – | – | 43 | 63 | – | 34
O=C(CN1CCSC1=NCc1ccccc1)c1ccc(Cl)cc1 | – | – | – | – | – | 19 | 43 | – | 18
CC(=O)c1cccc(NC(=O)C(C)OC(=O)CNC(=O)c2ccc(C)s2)c1 (centres undefined) | – | – | – | – | – | 14 | 29 | – | –
SMILES | MC4R antagonist | MC4R ag barr | Granule exo inh | iPSC survival up | ABCB6 inh MLPCN | TbMetRS inhib | TbMetRS confirm | Jurkat tox | Tb MetRS inh FP
Cc1ccc(C)c(OCCC(=O)OCC(=O)Nc2cc(S(=O)(=O)N3CCOCC3)ccc2C)c1 | – | – | – | – | – | – | · | · | ·
O=C(C=Cc1ccccc1)c1c[nH]c2ccccc2c1=O | – | – | – | – | – | 37 | 78 | 93 | 56
OC(COc1ccc2cc(Br)ccc2c1)Cn1ccnc1 (centres undefined) | – | – | – | – | – | 6.2 | 13 | – | 24
CCOC(=O)C(=O)Nc1nnc(COc2ccccc2)s1 | – | – | – | – | – | – | · | · | ·
CC(C)(O)/C=C/C[C@](C)(O)C1CC[C@]2(C)C1[C@H](O[C@H]1O[C@@H](CO)[C@H](O)[C@@H](O)[C@@H]1O)CC1[C@@]3(C)CC[C@H](O)C(C)(C)C3[C@@H](O)C[C@]12C (some centres undefined) | – | – | – | – | – | – | · | · | ·
CN(C(=O)COc1ccc(Cl)cc1Cl)c1nnc(C23CC4CC(CC(C4)C2)C3)s1 | – | – | – | – | – | – | · | · | ·
COc1ccccc1CCC(=O)Nc1cccc(S(=O)(=O)N2CCCCCC2)c1 | – | – | – | – | – | 5.7 | 28 | – | –
O=C(NCC1COc2ccccc2O1)c1ccc(-n2cncn2)c([N+](=O)[O-])c1 (centres undefined) | – | – | – | – | – | 19 | 58 | – | 31
O=c1c2cc(Br)ccc2[nH]c(=S)n1Cc1ccccc1 | – | – | – | – | – | 7.7 | 20 | – | –
O=C(NCCSCc1ccco1)Nc1ccc(Cl)cc1 | – | – | – | – | – | 6.4 | 15.9 | – | –
Cc1ccc(C)c(NC(=O)CN(C)C(=O)c2cccc(S(=O)(=O)N(C)C)c2)c1 | – | – | – | – | – | – | · | · | ·
O=C(CC(=O)Nc1ccc(Br)cc1)Nc1ccc(Br)cc1 | – | – | – | – | – | 7.0 | 11 | – | –
O=C(c1ccc(-c2ccc([N+](=O)[O-])cc2)o1)N1CCCCC1 | – | – | – | – | – | – | · | · | ·
O=C(C1CCCCC1)N1C[C@@H](O)[C@H](n2cc(C3CC3)nn2)C[C@@H]1c1ccc(Cl)cc1 | – | – | – | – | – | – | · | · | ·
O=C(Nc1ccc(Nc2ccccc2)cc1)c1cc([N+](=O)[O-])ccc1Cl | – | – | – | – | – | – | · | · | ·
O=C(COc1ccccc1)Nc1ccccc1N1CCCCC1 | – | – | – | – | – | – | · | · | ·
N#CC1=C(N)Oc2cc(N)ccc2C1c1cc(Br)cs1 (centres undefined) | – | – | – | – | – | 43 | – | 56 | –
CN(CC(=O)Nc1ccc(Cl)c(C(F)(F)F)c1)C(=O)/C=C/c1ccco1 | – | – | – | – | – | 29 | 38 | – | 21
Cc1cccc(CCN=C(N)NS(=O)(=O)c2ccccc2)c1 | – | – | – | – | – | 6.2 | 14 | – | –
C=CCN1C(=O)c2ccc(C(=O)OCC(=O)N(CC)c3c(N)n(Cc4ccccc4)c(=O)[nH]c3=O)cc2C1=O | – | – | – | – | – | – | · | · | ·
CCOc1ccccc1NS(=O)(=O)c1c(C)[nH]c(C)c1C(=O)N1CCCCC1 | – | – | – | – | – | 35 | 57 | – | 27
